Source: ChEMBL document CHEMBL3785082, “(±)-Homocrepidine A, a Pair of Anti-inflammatory Enantiomeric Octahydroindolizine Alkaloid Dimers from Dendrobium crepidatum” (J Nat Prod, 2016)
Active and inactive are the calls of the source. The rule behind the calls is not given here.

Tests used:
[1] = tested on: RAW264.7; experiment: Antiinflammatory activity in mouse RAW264.7 cells assessed as inhibition of LPS-induced NO production at 100 uM preincubated for 1 hr followed by LPS stimulation measured after 20 hrs by Griess assay; format: functional, cell-based
Method in brief: (§1)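 RAW 264.7 cells in DMEM with 10% FBS, penicillin/streptomycin, 2 mM L-glutamine and 1 mM nonessential amino acids, seeded at 4 × 10^5 cells/well, settled 4 h at 37 °C, 5% CO2. Compounds in 0.1% DMSO (final 0.1–100 μM) added 1 h before LPS (5 μg/mL solution). After a further 20 h, supernatant mixed 1:1 with Griess reagent for 5 min, A540 read. At least triplicate; indomethacin as reference.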

[2] = Cytotoxicity against mouse RAW264.7 cells assessed as inhibition of cell viability at 100 uM by MTT assay; format: cell-based; conditions: read-out: INH
Method in brief: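 Same RAW 264.7 culture and plating as the nitrite assay: compounds in 0.1% DMSO added 1 h before LPS (5 μg/mL solution), then 20 h incubation. Viability read by standard MTT assay. At least triplicate.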

[3] = tested on: RAW264.7; experiment: Antiinflammatory activity in mouse RAW264.7 cells assessed as inhibition of LPS-induced iNOS overexpression at 5 uM after 24 hrs by Western blot analysis; format: functional, cell-based
Method in brief: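 RAW 264.7 cells pretreated with 5 μg/mL LPS or solvent, then exposed to 5 μM compound for 24 h. Lysed in cold buffer with 1% PMSF; protein by Bradford, 25 μg run on SDS-PAGE, blotted to nitrocellulose, blocked in 5% milk/TBS-Tween 60 min. Anti-iNOS overnight at 4 °C, HRP secondary 1 h, ECL on film; densitometry normalized to β-actin. Mean ± SD, n = 3–5.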

[4] = tested on: RAW264.7; experiment: Antiinflammatory activity in mouse RAW264.7 cells assessed as inhibition of LPS-induced NO production preincubated for 1 hr followed by LPS stimulation measured after 20 hrs by Griess assay; format: functional, cell-based; method in brief: as §1
[5] = Inhibition of L-rhamnosidase (unknown origin)

| Compound | inhibition [1] | cytotoxicity at 100 µM [2] [%] | inhibition [3] | IC50 [4] [µM] | Ki [5] [µM] |
| --- | --- | --- | --- | --- | --- |
| CC(=O)[C@H]1[C@@H]2CC[C@H]3C[C@@H](C)[C@](O)(c4ccccc4)[C@H](C[C@@]1(C)O)N32 | inactive | < 10 | – | – | – |
| C[C@@H]1C[C@@H]2CCCN2[C@H](CC(=O)C[C@H]2N3CCC[C@H]3C[C@@H](C)[C@]2(O)c2ccccc2)[C@@]1(O)c1ccccc1 | – | – | inactive | 22.8 | – |
| CC1CC2CCCN2C(CC(=O)CC2N3CCCC3CC(C)C2(O)c2ccccc2)C1(O)c1ccccc1 (racemic) | – | < 10 | inactive | 14.7 | – |
| O[C@@H]1[C@@H]2[C@@H](O)CCCN2C[C@@H]1O | – | – | – | – | 0.45 |
| CC(=O)CCCC[C@H]1C[C@@H](C)[C@@](O)(c2ccccc2)CN1 | – | < 10 | – | 27.6 | – |
| C[C@H]1C[C@H]2CCCN2[C@@H](CC(=O)C[C@@H]2N3CCC[C@@H]3C[C@H](C)[C@@]2(O)c2ccccc2)[C@]1(O)c1ccccc1 | – | – | Active | 3.6 | – |
